Laboratory results published in the RNAGym collection of RNA variant scans (doi:10.1126/science.aae0568).
Fewer inactive variants are shown than the library holds.

B1: tRNA (parent)
chain: GUUCCGUUGGCGUAAUGGUAACGCGUCUCCCUCCUAAGGAGAAGACUGCGGGUUCGAGUCCCGUACGGAACG

Variants of: B1
Assay: yeast fitness relative to wild type (ratio to wild type); higher = fitter; tRNA-Arg(CCU), competitive growth, 37 C, YPD
In short: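 Start and end populations of a pooled competition were compared by 100-nucleotide paired-end sequencing of gene amplicons. The Saccharomyces cerevisiae strains carried tRNA-Arg(CCU) gene variants at the native genomic locus, synthesised with a 3% per-site mutation rate at 69 sites, and competed in YPD at 37°C for 24 hours in six parallel replicates. Darwinian fitness relative to wild type was based on the change in genotype frequencies. Genotypes required ≥ 100 starting reads, and estimates < 0.5 were set to 0.5.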

Point of comparison: C33A C55G, yeast fitness 0.564. Against it:
- C33G A45G U64A — higher, 0.586
- C33A A40U C55U C62U — lower, ≤ 0.5
- C33G A42G G52A A70U — lower, ≤ 0.5
- C33A U35A A70C — lower, ≤ 0.5
- C34G C49G U54A A57C G68A — lower, ≤ 0.5
- C33U G56A G58C — higher, 0.589
- C33G A42C C49G G58C C62G — lower, 0.513
- C33A G50A — lower, 0.545
- U32G G67C — higher, 0.59
- C34G G58A G63C — lower, ≤ 0.5
- C34G A36U G58A — higher, 0.605
- C33G A70G — higher, 0.633
- C33U C62A — higher, 0.824
- C33U C62G — higher, 0.632
- C34A U64C — higher, 0.834
- C33U G44C C60U A69G — lower, ≤ 0.5
- C34A A43C A65C — lower, ≤ 0.5
- C34G A36C A70C — lower, ≤ 0.5
- C34A G56C — lower, ≤ 0.5
- C33A C34G C60A A70C — lower, ≤ 0.5
- C34G G39A — higher, 0.703
- C34G G39C — higher, 0.58
- C33U A43U C49G G50C C60G — lower, ≤ 0.5
- C34A A37C — higher, 0.713
- C33U C49G G52C — lower, 0.501
- C33G C62A G63C — lower, ≤ 0.5
- C34A A45C A70C — higher, 0.701
- C33A A40G — higher, 0.683
- C33A C46G C60U — higher, 0.76
- C34G G68U — higher, 0.638
- C33U A42C — higher, 0.63
- C34G A40U U47A G67C — lower, ≤ 0.5
- C34A A70G — higher, 0.634
- C33U C61A G63C A65G — lower, 0.549
- C34A C55G G58A U64C A65C — lower, ≤ 0.5
- C34G C49G U54C C61U A69G — lower, ≤ 0.5
- C33G A57U G68A A69U — lower, ≤ 0.5
- C33A A43C G50A A57U C60G — lower, ≤ 0.5
- C33A C34G G50A — lower, 0.517
- C34G A40C A43U — lower, ≤ 0.5
- C33U A45U G68A — higher, 0.67
- C33A A70U — higher, 0.655
- C33A A43G A45C C60A — the same, 0.564
- C34G U47G — lower, 0.561
- C33A U35C C46U C49U G52C C61U C66U A69U — lower, 0.528
- C34A A43U A70U — higher, 0.607
- C34G A40C G44A — lower, ≤ 0.5
- C33G A42C C66G A70G — lower, ≤ 0.5
- C34A A40U G67A — lower, ≤ 0.5
- C33A U54C C55G — lower, ≤ 0.5
- U32G G39C C62G G68A — lower, ≤ 0.5
- C34G G52A — lower, 0.562
- C34G G52C — lower, ≤ 0.5
- C33U U47A — higher, 0.829
- C33G U64A — lower, ≤ 0.5
- C33U U47A G63A — lower, ≤ 0.5
- U32G U35G A36C C61G A70G — higher, 0.583
- C34U A36C A40C C55A C66U — lower, 0.526
- C34G U64A — higher, 0.654
- C34G U64G — lower, 0.518
- C34A G41C — higher, 0.757
- C33U A43U C49A G50C C61U C66U — lower, ≤ 0.5
- C34A G52A C61G G63A — lower, ≤ 0.5
- C33A G58C C62G U64G — lower, ≤ 0.5
- C33G U47G G56A A57G A69U — lower, ≤ 0.5
- C34G A42C G51C — lower, 0.525
- C33U A37C G67U A69U — lower, ≤ 0.5
- U32G G50A — higher, 0.714
- C33G C66A — lower, ≤ 0.5
- C33G C66U — higher, 0.787
- C34U A36C A70C — higher, 0.594
- C33G G52A U64C C66U G67A — lower, ≤ 0.5
- C34A A37C C49A — lower, 0.522
- C34G A69U A70C — higher, 0.696
- C34G G48A A57G — higher, 0.631
- C33G A40G C66G — higher, 0.698
- C34G A40G — higher, 0.642
- C34A G51A — higher, 0.656
- C33G A57G C61G G63A A65G C66U — lower, ≤ 0.5
- C34G G63A G67A — lower, ≤ 0.5
- C34G C61U — higher, 0.602
- C33A A42C A45C U47G — lower, 0.515
- C33U C55U A70U — higher, 0.627
- C33U A70U — higher, 0.902
- C33U A70C — higher, 0.832
- C34A A43C G67A — lower, 0.537
- C34G G41A A42C G67C — higher, 0.597
- C34A A42U U54A A57U — lower, 0.511
- C34A A42U C61G A65U — lower, ≤ 0.5
- C34A A45G G63C — higher, 0.676
- C33G U35A — lower, ≤ 0.5
- C33G U35C — higher, 0.603
- C34G A36C C55G — lower, ≤ 0.5
- C34G A45G — higher, 0.657
- C34G A45C — higher, 0.569
- C33A A57U — the same, 0.564
- C33A A57G — higher, 0.781
- C33U G39A A57G C66U — lower, 0.557
- C33G A37G C46A C49U — lower, ≤ 0.5
- C33G C60A C66G — lower, ≤ 0.5
- C34A A45G A57U C66U — lower, ≤ 0.5
- C33U A57G C66U — lower, ≤ 0.5
- C33U C34U G38A G51A C55A A65U — higher, 0.566
- C33U G68C — higher, 0.686
- C33G A42G G52A C62A A70U — higher, 0.589
- C33G A36U A57C — lower, ≤ 0.5
- C33U C61U A69G — lower, ≤ 0.5
- C33G A40C C62G — lower, ≤ 0.5
- C34G C66A A69C — higher, 0.599
- C33U C61U C66G — lower, 0.543
- C33G U53A — higher, 0.65
- C33A U54G A70C — lower, ≤ 0.5
- C34G C55U G63A — lower, ≤ 0.5
- U32G U35A G48A G63C A69G — lower, 0.524
- C34G U53G — lower, ≤ 0.5
- C33G U35C U59A A69U — higher, 0.657
- C33U G38A C46U — lower, 0.562
- C34A G68C — higher, 0.841
- C34A G68U — higher, 0.647
- C33U A36C A43G A57U — lower, ≤ 0.5
- C34A A42U G58C C60A C62U — higher, 0.571
- C33G A42U C61G — lower, ≤ 0.5
- C34A G41A C62U — lower, ≤ 0.5
- C34G G52A A65U — lower, ≤ 0.5
- U32G G41C — higher, 0.597
- C34A U54A G67A — lower, ≤ 0.5
- C34G C49U — higher, 0.708
- C33U C34A G38C G52A — lower, ≤ 0.5
- C34G A42G C62U — higher, 0.589
- C34U A36C C46G — lower, ≤ 0.5
- C33U A43C — higher, 0.656
- C33U A43U — higher, 0.898
- C33A G39C C49U U54A G68A — lower, ≤ 0.5
- C33G A45G C55G G56C — lower, ≤ 0.5
- C33A G39C C49U U54A — lower, ≤ 0.5
- C34G C55G U59C C60U G67U A70C — lower, ≤ 0.5
- U32G U35A G38C G51C C66U — higher, 0.579
- U32G G39C A43G G52C — higher, 0.571
- U32G G48C A65C — higher, 0.574
- C33A U35G C49U A65U — lower, ≤ 0.5
- C33G C49A C55G G56C — lower, 0.561
- C34G A57C G63A — lower, ≤ 0.5
- C33G G41A G50A — higher, 0.624
- C34G C49U A65C — lower, 0.532
- C34G A43U C55U A57C C66A — higher, 0.639
- C33U G51A A65U — lower, ≤ 0.5
- C34G A42C C46U U54A C55G G58C C66A — lower, ≤ 0.5
- C33G U35C U59A — higher, 0.594
- C33G G38A — higher, 0.684
- C33U A36G G41A C61G — lower, ≤ 0.5
- C33G A40U G56A — lower, ≤ 0.5
- C33A A37U C62A A70C — higher, 0.605
- C34G G56A — higher, 0.639
- C33A A37G — lower, 0.531
- C33A A37C — lower, ≤ 0.5
- U32G U35G A36C A37G C61G A70G — lower, ≤ 0.5
- C33G G51C G68A A69C — higher, 0.607
- C34G G41C A69U — lower, ≤ 0.5
- C33A A36C C46G C62G A69U — lower, ≤ 0.5
- C33G U53A C60U — higher, 0.637
- C34G U59C — higher, 0.602
- C33U C34A — higher, 0.574
- U32G G56C — lower, ≤ 0.5
- C33U C46A C55G — higher, 0.604
- C33G C62U — higher, 0.758
- C34G A37C C62A — lower, ≤ 0.5
